Data taken from ChEMBL document CHEMBL5331127, “Discovery of ARD-2051 as a Potent and Orally Efficacious Proteolysis Targeting Chimera (PROTAC) Degrader of Androgen Receptor for the Treatment of Advanced Prostate Cancer” (J Med Chem, 2023).

Key:
Assay type in all cases: cell-based
[1] = target: T1, Androgen receptor (Homo sapiens) (UniProt P10275); test: Induction of androgen receptor degradation in human VCaP cells at 0.01 uM after 24 hrs by Western blotting analysis relative to control
T1 sequence (whole entry): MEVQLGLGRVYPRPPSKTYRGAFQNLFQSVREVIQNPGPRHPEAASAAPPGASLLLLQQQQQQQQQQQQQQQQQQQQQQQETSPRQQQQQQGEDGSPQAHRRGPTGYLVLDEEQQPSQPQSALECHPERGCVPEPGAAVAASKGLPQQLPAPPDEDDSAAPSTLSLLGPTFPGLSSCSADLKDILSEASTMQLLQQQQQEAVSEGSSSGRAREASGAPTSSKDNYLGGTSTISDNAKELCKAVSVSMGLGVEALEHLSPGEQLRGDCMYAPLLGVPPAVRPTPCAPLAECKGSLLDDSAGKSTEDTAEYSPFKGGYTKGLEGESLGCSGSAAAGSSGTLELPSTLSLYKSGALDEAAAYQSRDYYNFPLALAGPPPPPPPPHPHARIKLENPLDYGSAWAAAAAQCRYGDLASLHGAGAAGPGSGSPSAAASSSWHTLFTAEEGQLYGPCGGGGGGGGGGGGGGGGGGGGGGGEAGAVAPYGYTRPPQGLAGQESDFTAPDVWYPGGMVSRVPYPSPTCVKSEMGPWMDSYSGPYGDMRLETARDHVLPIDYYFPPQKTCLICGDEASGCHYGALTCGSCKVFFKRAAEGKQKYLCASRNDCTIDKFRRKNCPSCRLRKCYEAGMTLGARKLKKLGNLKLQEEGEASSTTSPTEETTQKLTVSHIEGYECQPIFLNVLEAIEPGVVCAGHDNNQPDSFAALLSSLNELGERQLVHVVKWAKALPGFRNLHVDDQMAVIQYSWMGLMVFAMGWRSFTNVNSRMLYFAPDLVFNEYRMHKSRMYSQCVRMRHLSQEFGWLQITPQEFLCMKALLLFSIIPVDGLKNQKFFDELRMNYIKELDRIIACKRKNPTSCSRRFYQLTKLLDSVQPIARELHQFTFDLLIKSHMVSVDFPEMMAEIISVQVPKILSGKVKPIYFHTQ
In short: (§1)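 VCaP cells treated for 24 h at 10, 100 or 1000 nM. AR protein measured by Western blotting.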

[2] = target: T1, Androgen receptor (Homo sapiens); test: Induction of androgen receptor degradation in human VCaP cells at 0.1 uM after 24 hrs by Western blotting analysis relative to control; in short: as §1
[3] = target: T1, Androgen receptor (Homo sapiens); test: Induction of androgen receptor degradation in human VCaP cells at 1 uM after 24 hrs by Western blotting analysis relative to control; in short: as §1

| Structure (SMILES) | Activity [1] | Activity [2] | Activity [3] |
| --- | --- | --- | --- |
| C[C@H]1CC2(CCN(c3ccc(C(=O)N4CCN(CC5CN(c6ccc7c(c6)C(=O)N(C6CCC(=O)NC6=O)C7=O)C5)CC4)cc3)CC2)CN1c1ccc(C#N)c(Cl)c1 (stereo partly drawn) | > 90% | > 95% | > 95% |
| C[C@H]1CC2(CCN(c3ccc(C(=O)N4CCN(C5(C#N)CN(c6ccc7c(c6)C(=O)N(C6CCC(=O)NC6=O)C7=O)C5)CC4)cc3)CC2)CN1c1ccc(C#N)c(Cl)c1 (stereo partly drawn) | 81% | 93% | 88% |
| C[C@H]1CC2(CCN(c3ccc(C(=O)N4CCC(N5CCN(c6ccc7c(c6)C(=O)N(C6CCC(=O)NC6=O)C7=O)CC5)CC4)cc3)CC2)CN1c1ccc(C#N)c(Cl)c1 (stereo partly drawn) | 78% | > 95% | > 95% |
| N#Cc1ccc(N2CCC3(CCN(C(=O)c4ccc(N5CCN(C6CCN(c7ccc8c(c7)C(=O)N(C7CCC(=O)NC7=O)C8=O)CC6)CC5)cc4)CC3)C2)cc1Cl (stereo not drawn) | < 5% | 43% | 56% |
| C[C@H]1CC2(CCN(c3ccc(C(=O)N4CC5(C4)CN(c4ccc6c(c4)C(=O)N(C4CCC(=O)NC4=O)C6=O)C5)cc3)CC2)CN1c1ccc(C#N)c(Cl)c1 (stereo partly drawn) | 79% | > 95% | > 95% |
| N#Cc1ccc(N2CCC3(CCN(c4ccc(C(=O)N5CCC(N6CCN(c7ccc8c(c7)C(=O)N(C7CCC(=O)NC7=O)C8=O)CC6)CC5)cc4)CC3)C2)cc1Cl (stereo not drawn) | 37% | 20% | > 95% |
| C[C@H]1CC2(CCN(c3ccc(C(=O)N4CC(N5CCN(c6ccc7c(c6)C(=O)N(C6CCC(=O)NC6=O)C7=O)CC5)C4)cc3)CC2)CN1c1ccc(C#N)c(Cl)c1 (stereo partly drawn) | > 90% | > 95% | > 95% |
| N#Cc1ccc(N2CCC3(CCN(c4ccc(C(=O)N5CCCN(C6CCN(c7ccc8c(c7)C(=O)N(C7CCC(=O)NC7=O)C8=O)CC6)CC5)cc4)CC3)C2)cc1Cl (stereo not drawn) | 45% | 80% | 92% |
| C[C@H]1CC2(CCN(c3ccc(C(=O)N4CCC(CN5CCN(c6ccc7c(c6)C(=O)N(C6CCC(=O)NC6=O)C7=O)CC5)CC4)cc3)CC2)CN1c1ccc(C#N)c(Cl)c1 (stereo partly drawn) | 81% | > 95% | > 95% |
| N#Cc1ccc(N2CCC3(CCN(C(=O)c4ccc(C(=O)N5CCN(CC6CCN(c7ccc8c(c7)C(=O)N(C7CCC(=O)NC7=O)C8=O)CC6)CC5)cc4)CC3)C2)cc1Cl (stereo not drawn) | < 5% | < 5% | 33% |
| C[C@@H]1N(c2ccc(C#N)c(Cl)c2)CCC12CCN(c1ccc(C(=O)N3CCN(C4CN(c5ccc6c(c5)C(=O)N(C5CCC(=O)NC5=O)C6=O)C4)CC3)cc1)CC2 (stereo partly drawn) | 84% | > 95% | > 95% |
| N#Cc1ccc(N2CCC3(CCN(c4ccc(C(=O)N5CC6(C5)CN(C5CN(c7ccc8c(c7)C(=O)N(C7CCC(=O)NC7=O)C8=O)C5)C6)cc4)CC3)C2)cc1Cl (stereo not drawn) | 22% | 62% | 81% |
| C[C@H]1CC2(CCN(c3ccc(C(=O)N4CCN(C5CN(c6ccc7c(c6)C(=O)N(C6CCC(=O)NC6=O)C7=O)C5)CC4)cc3)CC2)CN1c1ccc(C#N)c(C(F)F)c1 (stereo partly drawn) | > 90% | > 95% | > 95% |
| C[C@@H]1CC2(CCN(c3ccc(C(=O)N4CCN(C5CN(c6ccc7c(c6)C(=O)N(C6CCC(=O)NC6=O)C7=O)C5)CC4)cc3)CC2)CN1c1ccc(C#N)c(Cl)c1 (stereo partly drawn) | 66% | 93% | > 95% |
| N#Cc1ccc(N2CCC3(CCN(c4ccc(C(=O)N5CCC6(C5)CN(C5CCN(c7ccc8c(c7)C(=O)N(C7CCC(=O)NC7=O)C8=O)CC5)C6)cc4)CC3)C2)cc1Cl (stereo not drawn) | 20% | 60% | 82% |
| C[C@H]1CC2(CCN(c3ccc(C(=O)N4CCN(CC5CCN(c6ccc7c(c6)C(=O)N(C6CCC(=O)NC6=O)C7=O)CC5)CC4)cc3)CC2)CN1c1ccc(C#N)c(Cl)c1 (stereo partly drawn) | > 90% | > 95% | > 95% |
